pIC50: −log10 of the molar value. Calls of active or inactive are those of the source. The calls are words filed in the database; no cut-off is given here.
Key:
[1] = Ratio of DSCG IC50 to compound IC50 for human LAD2 mast cell; assay type: functional
LAD2 [2] = assay: Inhibition of human LAD2 mast cell activation assessed as compound 48/80-induced degranulation incubated for 30 mins prior to compound 48/80 challenge by beta-hexosaminidase release assay; assay type: functional, cell-based
Outline: (§1)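 Supernatant was incubated with 2 mg/mL p-nitrophenyl-N-acetyl-D-glucosaminide in citrate buffer pH 4.5 for 1 h at 37 °C and stopped with 0.4 M glycine. A405 was read; % release = supernatant/(supernatant + lysate) × 100.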

LAD2 [3] = assay: Inhibition of human LAD2 mast cell activation assessed as compound 48/80-induced degranulation at 200 to 400 uM incubated for 30 mins prior to compound 48/80 challenge by beta-hexosaminidase release assay in presence of UV light; assay type: functional, cell-based
LAD2 [4] = assay: Inhibition of human LAD2 mast cell activation assessed as compound 48/80-induced degranulation at 200 to 400 uM incubated for 30 mins prior to compound 48/80 challenge by beta-hexosaminidase release assay; assay type: functional, cell-based; outline: as §1
LAD2 [5] = assay: Inhibition of human LAD2 mast cell activation assessed as compound 48/80-induced degranulation at 10 to 20 uM incubated for 30 mins prior to compound 48/80 challenge by beta-hexosaminidase release assay; assay type: functional, cell-based; outline: as §1
LAD2 [6] = assay: Inhibition of human LAD2 mast cell activation assessed as compound 48/80-induced degranulation at 10 to 20 uM incubated for 30 mins prior to compound 48/80 challenge by beta-hexosaminidase release assay in presence of UV light; assay type: functional, cell-based
LAD2 [7] = assay: Inhibition of human LAD2 mast cell activation assessed as 1.0 uM compound 48/80-induced degranulation incubated for 30 mins prior to compound 48/80 challenge by beta-hexosaminidase release assay; assay type: functional, cell-based; outline: as §1
LAD2 [8] = assay: Inhibition of human LAD2 mast cell activation assessed as 0.1 uM compound 48/80-induced degranulation incubated for 30 mins prior to compound 48/80 challenge by beta-hexosaminidase release assay; assay type: functional, cell-based; outline: as §1
LAD2 [9] = assay: Inhibition of human LAD2 mast cell activation assessed as compound 48/80-induced degranulation at 1000 uM incubated for 30 mins prior to compound 48/80 challenge by beta-hexosaminidase release assay; assay type: functional, cell-based; outline: as §1
LAD2 [10] = assay: Inhibition of human LAD2 mast cell activation assessed as compound 48/80-induced degranulation at 100 uM incubated for 30 mins prior to compound 48/80 challenge by histamine release assay; assay type: functional, cell-based
Outline: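 Supernatant histamine was derivatized: NaOH, then 0.25% o-phthalaldehyde in MeOH for 4 min at room temperature, then HCl. Fluorescence was read at ex 360/em 450 nm; n = 3.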

LAD2 [11] = assay: Inhibition of human LAD2 mast cell activation assessed as compound 48/80-induced degranulation at 10 uM incubated for 30 mins prior to compound 48/80 challenge by beta-hexosaminidase release assay; assay type: functional, cell-based; outline: as §1

Structure (SMILES): O=C([O-])c1cc(=O)c2c(OCc3ccc(/N=N/c4ccc(COc5cccc6oc(C(=O)[O-])cc(=O)c56)cc4)cc3)cccc2o1.[Na+].[Na+]
- Ratio IC50 [1]: 100
- pIC50 (LAD2 [2]): 4.55

Structure (SMILES): O=C(O)c1cc(=O)c2cc(/N=N/c3ccc4oc(C(=O)O)cc(=O)c4c3)ccc2o1 (mixture of isomers)
- inhibition (LAD2 [3]): Active
- inhibition (LAD2 [4]): Active

Structure (SMILES): O=C(O)c1cc(=O)c2c(OCc3ccc(/N=N/c4ccc(COc5cccc6oc(C(=O)O)cc(=O)c56)cc4)cc3)cccc2o1
- inhibition (LAD2 [5]): Active
- inhibition (LAD2 [6]): Active

Structure (SMILES): O=C(O)c1cc(=O)c2c(OCC(O)COc3cccc4oc(C(=O)O)cc(=O)c34)cccc2o1 [CROMOLYN SODIUM]
- inhibition (LAD2 [7]): inactive
- inhibition (LAD2 [8]): Active
- inhibition (LAD2 [9]): Active
- pIC50 (LAD2 [2]): < 3.00
- Activity (LAD2 [10]): inactive

Structure (SMILES): O=C(O)c1cc(=O)c2c(OCc3ccc(/N=N/c4ccc(COc5cccc6oc(C(=O)O)cc(=O)c56)cc4)cc3)cccc2o1 (mixture of isomers)
- inhibition (LAD2 [5]): Active
- inhibition (LAD2 [6]): Active

Structure (SMILES): O=C(O)c1cc(=O)c2cc(/N=N/c3ccc4oc(C(=O)O)cc(=O)c4c3)ccc2o1
- inhibition (LAD2 [3]): Active
- inhibition (LAD2 [4]): Active

Structure (SMILES): O=C(O)c1cc(=O)c2c(OCc3cccc(/N=N/c4cccc(COc5cccc6oc(C(=O)O)cc(=O)c56)c4)c3)cccc2o1
- inhibition (LAD2 [11]): Active
- inhibition (LAD2 [5]): Active
- inhibition (LAD2 [6]): Active
- inhibition (LAD2 [10]): Active

Structure (SMILES): O=C(O)c1cc(=O)c2c(OCc3cccc(/N=N/c4cccc(COc5cccc6oc(C(=O)O)cc(=O)c56)c4)c3)cccc2o1 (mixture of isomers)
- inhibition (LAD2 [5]): Active
- inhibition (LAD2 [6]): Active

Structure (SMILES): O=C([O-])c1cc(=O)c2c(OCc3cccc(/N=N/c4cccc(COc5cccc6oc(C(=O)[O-])cc(=O)c56)c4)c3)cccc2o1.[Na+].[Na+]
- Ratio IC50 [1]: 100
- pIC50 (LAD2 [2]): 5.00
